From ChEMBL document CHEMBL4513216, “Probing the Open Global Health Chemical Diversity Library for Multistage-Active Starting Points for Next-Generation Antimalarials” (ACS Infect Dis, 2020) come the findings set out here.

Each structure is given as a SMILES string.

The nature of the series: Toxicity liver stage against HepG2, at 10uM. The class given is cell-based. Details: test concentration 10 uM, cell line HepG2-A16-CD81EGFP. The following applies: human, HepG2-A16-CD81EGFP cells; read-out: INHIBITION
In short, it runs like this:
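Uninfected HepG2-A16-CD81EGFP cells, 3 × 10^3 per well, 1536-well, plated on prespotted compound at 10 μM final, parasite-free screening media added to match infected plates; puromycin 10 μM positive, DMSO 0.5% negative; run in parallel with 48 h PbLuc assay at 37 °C, 5% CO2; viability by CellTiter-Glo luminescence, normalized to controls.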
Take `COC(=O)c1cccc(C(=O)N2CCN(c3ccc(Cl)cc3)CC2)n1`: the cytotoxicity at 10 µM was -7.55%.

Regarding `COC(=O)c1ncccc1N1CCCCC1`, the cytotoxicity at 10 µM is -8.77%.

Turning to `CCC1=N[C@@]2(CC[C@@H]3CN(Cc4ccccc4F)C[C@@H]32)C(=O)N1CC`, the cytotoxicity at 10 µM is -12.4%.

In the case of `c1ccc(CN2CCCC[C@H]3CN(c4ncccn4)C[C@H]32)cc1`, the cytotoxicity at 10 µM is -3.81%.

As to `Cc1cn2c(n1)CCC(NC(=O)CCC(F)(F)F)C2` (configuration not stated), the cytotoxicity at 10 µM is -9.12%.

Take `CN(Cc1ccccn1)C1COC2(CCN(Cc3cccnc3)CC2)C1` (configuration not stated): the cytotoxicity at 10 µM was -1.42%.

For `CCc1ncc(C(=O)N2CCCCC2Cn2cccn2)s1` (configuration not stated), the cytotoxicity at 10 µM was -2.48%.

With `Cn1nc(-c2cccc(Cl)c2)c(Br)c1C(=O)O`, the cytotoxicity at 10 µM is -56.5%.

In the case of `O=C(CNC(=O)C1CC1)NCC(F)(F)F`, the cytotoxicity at 10 µM was -5.82%.

On to `CC(=O)N1CCOC(CNC(=O)c2cccc(CCC(C)(C)O)c2)C1` (configuration not stated), for which the cytotoxicity at 10 µM came out at 0.303%.

Regarding `c1ccc(Sc2ccc3c(c2)OCO3)c(CNC2=NCCN2)c1`, the cytotoxicity at 10 µM came out at 17.6%.

`CC(C)N1CCCC2(CCN(C(=O)CCCn3cncn3)C2)C1=O` (configuration not stated): the cytotoxicity at 10 µM is -11.1%.

For the compound `N#CC1(NC(=O)c2ccc(-c3nc(C4CC4)n[nH]3)cc2)CCC1`, the cytotoxicity at 10 µM stood at 0.614%.

Consider `CCCN1CCC(CNC(=O)C2(c3cccc(C)c3)CC2)C1` (configuration not stated), for which the cytotoxicity at 10 µM is -13.4%.

Consider `COc1cc(CNC(C)c2nnc3n2CCC3)cc(OC)c1` (configuration not stated), for which the cytotoxicity at 10 µM was -41.7%.

Take `CCOC(=O)CCC(=O)N1CCC(Oc2ncccc2Cl)CC1`: the cytotoxicity at 10 µM is -5.57%.

With `Cc1cc(C)n(CC(=O)N2CCC(c3nc(C(C)C)no3)CC2)n1`, the cytotoxicity at 10 µM amounted to 9.1%.

As to `O=C(c1ccc(-n2ccnc2)cc1)N1CCCC1`, the cytotoxicity at 10 µM is -7.55%.

For `Cc1noc(CCCC(=O)NC(C)c2ccccn2)n1` (configuration not stated), the cytotoxicity at 10 µM is -10.9%.

As for `Cc1nn(C)cc1C(=O)N1C[C@@H]2CC[C@H]1CN(S(=O)(=O)N(C)C)C2`, the cytotoxicity at 10 µM is 19.8%.

As for `Cc1nc(C)n(CC2CN(CCOc3ccccc3F)CCO2)n1` (configuration not stated), the cytotoxicity at 10 µM was -1.44%.

As to `Cc1cc(C)n(CC(=O)N2CCC(c3cc4cccnc4[nH]3)CC2)n1`, the cytotoxicity at 10 µM stood at 16.8%.

Turning to `CC(=O)Nc1nc(C(=O)NC(C)c2ccncc2)cs1` (configuration not stated), the cytotoxicity at 10 µM is -6.5%.

As to `CC(C)CN1CCC2(CCN(C(=O)c3ccc(F)cc3)CC2)C1=O`, the cytotoxicity at 10 µM amounted to 8.06%.

Turning to `CCOC1COC2(CCN(Cc3ccc4c(c3)OCO4)CC2)C1` (configuration not stated), the cytotoxicity at 10 µM was 6.94%.

Consider `Cc1nc(N2CCCC2)nc2c1CN(C(C)C)CC2`, for which the cytotoxicity at 10 µM is -6.85%.

`O=S(=O)(c1cn[nH]c1)N1CCCC(O)(CN2CCOCC2)CC1` (configuration not stated): the cytotoxicity at 10 µM came to 6.61%.

With `CCOc1cc(Cl)ccc1CNC(=O)N(C)CC(C)(C)O`, the cytotoxicity at 10 µM is -0.538%.

In the case of `CCOCCNc1nc(-c2ccncc2)nc2c1CCNCC2`, the cytotoxicity at 10 µM is -136%.

`COc1cc(Br)c(S(=O)(=O)NC(=O)C(C)OC)cc1OC` (configuration not stated): the cytotoxicity at 10 µM was -22.9%.

With `CSc1ccccc1CN1CCCn2nc(CNC(=O)N(C)C)cc2C1`, the cytotoxicity at 10 µM was -25.5%.

For the compound `CCc1ccc2nc(C)cc(C(=O)N3C[C@H]4CCC[C@@]4(CO)C3)c2c1`, the cytotoxicity at 10 µM is -2.37%.

Take `COC(C)(C)CNC(=O)C1CCC(=O)N(C2CCCC2)C1` (configuration not stated): the cytotoxicity at 10 µM was -6.52%.

Regarding `COc1ccccc1Nc1nc2c(s1)C(=O)CN(C(=O)CC(C)C)C2`, the cytotoxicity at 10 µM is 61.2%.

For `Cc1cnn(CC2CCCN2C(=O)c2cc3ccccc3c(=O)[nH]2)c1` (configuration not stated), the cytotoxicity at 10 µM is -4.77%.

For the compound `CCN(CCCc1ccccc1C)S(C)(=O)=O`, the cytotoxicity at 10 µM stood at 2.86%.

For the compound `CCc1nc(CN2CCCN(C(=O)CC3CCCC3)CC2)cs1`, the cytotoxicity at 10 µM is -25.2%.

Turning to `Cc1occc1C(=O)N1CC[C@@H]2[C@@H](CO[C@H]2CNS(C)(=O)=O)C1`, the cytotoxicity at 10 µM is 11.3%.

For `CCC(c1ccc(F)cc1)S(=O)(=O)CCO` (configuration not stated), the cytotoxicity at 10 µM was -136%.

For the compound `Cc1cc(N(C)Cc2cc(C(C)(C)C)n[nH]2)nc(-c2cccnc2)n1`, the cytotoxicity at 10 µM was 19.9%.

As for `O=S(=O)(CCNCc1cc(O)c2cc(F)ccc2n1)N1CCCC1`, the cytotoxicity at 10 µM was -39.5%.

With `Cc1nnc(C(C)N2CCCN(Cc3noc(C4CC4)n3)CC2)o1` (configuration not stated), the cytotoxicity at 10 µM was -21.2%.

Regarding `N#Cc1cccc(Cl)c1NC1CCN(CC(N)=O)CC1`, the cytotoxicity at 10 µM is -5.87%.

`Cc1cc(C2CCC2)nc(N(C)Cc2cc(-c3ccccn3)no2)n1`: the cytotoxicity at 10 µM was determined as 21.2%.

Consider `O=C(c1ccc2c(c1)CCC2)N1C[C@@H](CN2CCOCC2)[C@@H](CO)C1`, for which the cytotoxicity at 10 µM came to 20.7%.

As for `COc1ccc(CN2CCC3(CCCN(C)C3=O)C2)c(OC)c1C` (configuration not stated), the cytotoxicity at 10 µM is -0.409%.

With `CN(Cc1ccc(N2CCCCC2)cc1)Cc1noc(C(C)(C)C)n1`, the cytotoxicity at 10 µM worked out at 12.5%.

Take `Cn1cnnc1S(=O)(=O)C1CCN(S(=O)(=O)c2ccc(Cl)s2)CC1`: the cytotoxicity at 10 µM was -4.72%.

In the case of `O=C1N[C@@H]2CCN(C(=O)C3CC3)[C@@H]2C(=O)N1c1ccc(F)cc1`, the cytotoxicity at 10 µM was -1.8%.

On to `O=C(O)CCNC(=O)N1CCc2c([nH]c3ccc(Cl)cc23)C1`, for which the cytotoxicity at 10 µM was determined as 11.9%.

Consider `Cc1nccc(C2CCCN(S(=O)(=O)N3CCOCC3)C2)n1` (configuration not stated), for which the cytotoxicity at 10 µM came to 6.08%.

For the compound `COc1ccc(Cl)cc1CS(=O)(=O)Cc1nc(C2CC2)no1`, the cytotoxicity at 10 µM stood at 3.43%.

`Nc1cc(-c2cccc3ccnn23)ccn1`: the cytotoxicity at 10 µM was 0.858%.

For `Cc1nccn1CCN(C)c1nc(-c2cccnc2)nc2c1CCNC2`, the cytotoxicity at 10 µM is -21.2%.

For the compound `COc1cccc(Nc2nc(N3CCCC3)nc3c2CNCC3)c1`, the cytotoxicity at 10 µM was -6.41%.

With `COc1ccc(C)c(NC(=O)NCc2ncnn2C)c1`, the cytotoxicity at 10 µM was -4.27%.

Regarding `CCc1cc(OC)c(OC)cc1C(=O)Nc1cccnc1`, the cytotoxicity at 10 µM is 4.94%.

Turning to `CC(NC(=O)CN1C=Nc2ccccc2S1(=O)=O)c1ccccc1` (configuration not stated), the cytotoxicity at 10 µM is -0.476%.

Consider `O=C(c1ccsc1)N1CCN(CC(O)c2cccc(F)c2)CC1` (configuration not stated), for which the cytotoxicity at 10 µM is -46.7%.

On to `CC(C)COC(C)C(=O)NCc1ccc(N(C)C)cc1` (configuration not stated), for which the cytotoxicity at 10 µM turned out to be 2.53%.

For the compound `COC(=O)CC(c1cnn(C)c1)c1oc(C)cc(=O)c1O` (configuration not stated), the cytotoxicity at 10 µM is 21.9%.

On to `O=C(CCN1CCc2ccccc21)N1CC(C(=O)N2CCOCC2)C1`, for which the cytotoxicity at 10 µM was -26.7%.

Regarding `Cc1nnc(C(C)N2CCc3[nH]c4ccccc4c3C2)o1` (configuration not stated), the cytotoxicity at 10 µM was -9.42%.

Consider `Cc1ccc(C)c(CN2C[C@@H]3CC[C@H]2CN(C(=O)c2cccnc2)C3)c1`, for which the cytotoxicity at 10 µM came out at 3.41%.

On to `CCC(C)CNCC1(S(C)(=O)=O)CCOCC1` (configuration not stated), for which the cytotoxicity at 10 µM was -11.4%.

For `CCNc1cc2c(nn1)CCN(C(=O)c1cccc(CSC)c1)C2`, the cytotoxicity at 10 µM was -12.7%.

Consider `CCc1nnc(CN(C)c2nc(C(C)C)nc3c2cnn3C)o1`, for which the cytotoxicity at 10 µM was -9.52%.

As to `O=C(NCc1ccnc(OCC(F)(F)F)c1)NCC1CCOC1` (configuration not stated), the cytotoxicity at 10 µM is -3.22%.

Consider `Cc1cn2nc(N3CCCCC3Cn3cccn3)sc2n1` (configuration not stated), for which the cytotoxicity at 10 µM is -1.14%.

As for `O=C(Nc1cn[nH]c1)c1ccncc1`, the cytotoxicity at 10 µM was -6.01%.

With `O=C(Cc1cccc(O)c1)N1CCC2(CC1)c1ccccc1CC2O` (configuration not stated), the cytotoxicity at 10 µM was 2.28%.

`CC(C)(C)Oc1ccc(CN)c(C(F)(F)F)c1`: the cytotoxicity at 10 µM is 9.5%.

Consider `c1cncc(-c2nnc([C@H]3CCN(CC4CCCCC4)C3)o2)c1`, for which the cytotoxicity at 10 µM is -6.72%.

Take `Cc1ncsc1CN(C)C(=O)C(CC(C)C)N1CCCCC1=O` (configuration not stated): the cytotoxicity at 10 µM came to 3.28%.

Consider `COCCN1CCC2(C1)CN(c1ncccn1)C2`, for which the cytotoxicity at 10 µM is 10.7%.

For the compound `COCCn1cc(C(=O)N2CCCC2c2ccccc2C)ccc1=O` (configuration not stated), the cytotoxicity at 10 µM was found to be 7.69%.

Regarding `Cc1cc(O)nc(C2CCN(C(=O)CO)CC2)n1`, the cytotoxicity at 10 µM was 0.01%.

Regarding `O=C(C1CNCCN1C(=O)CCOc1ccccc1)N1CCOCC1` (configuration not stated), the cytotoxicity at 10 µM is 0.311%.

Turning to `Cc1ccsc1C(=O)N1CC(C(=O)NC(C)C)C2(CCOCC2)C1` (configuration not stated), the cytotoxicity at 10 µM is -1.49%.

Consider `CCN1CC2(CC1=O)CN(Cc1ccncc1)CCN(C(=O)C(C)C)C2` (configuration not stated), for which the cytotoxicity at 10 µM is -0.182%.

On to `CSc1ccccc1C(C(=O)O)N(C)CC1CCOCC1` (configuration not stated), for which the cytotoxicity at 10 µM amounted to 4.93%.

Regarding `Cc1ccc(Nc2nccc(C3CCN(CC(N)=O)C3)n2)nc1` (configuration not stated), the cytotoxicity at 10 µM was -16.7%.

As to `CCc1cnc(CN(C)C(=O)NC2CCN(C)C2=O)s1` (configuration not stated), the cytotoxicity at 10 µM is -0.786%.

In the case of `CC(C)c1nn(C)c(N(C)C)c1CNCC(O)c1ccccc1F` (configuration not stated), the cytotoxicity at 10 µM was -5.87%.

For `O=C(NCc1nnc2n1CCCC2)N1CCc2ccccc2C1`, the cytotoxicity at 10 µM came out at 4.79%.

`CC(C)n1c(C2CCCN(Cc3ccnn3C)C2)nc2ccccc21` (configuration not stated): the cytotoxicity at 10 µM is -0.0273%.

Turning to `CNCC1CCC(c2cc(CN(C)C(=O)c3cnccn3)n(C)n2)CC1` (configuration not stated), the cytotoxicity at 10 µM is -5.1%.

`CC(c1nnc(-c2ccccc2)o1)N1CCc2cncnc2C1` (configuration not stated): the cytotoxicity at 10 µM worked out at 8.59%.

Regarding `O=C(CN1CCCC1)N1CCCC(CNS(=O)(=O)Cc2ccccc2)C1` (configuration not stated), the cytotoxicity at 10 µM is -17.9%.

`Cn1cccc1CNCc1nnc2n1CCCC2C(F)(F)F` (configuration not stated): the cytotoxicity at 10 µM was -7.53%.

Take `CCS(=O)(=O)CCN(C)C(=O)NC(C)c1ccc(C)s1` (configuration not stated): the cytotoxicity at 10 µM was -9.02%.

`Cc1ccc(C(=O)NS(=O)(=O)c2ccc3c(c2)OCCCO3)o1`: the cytotoxicity at 10 µM is 2.91%.

Take `O[C@@]1(CNCC2(Cn3cccn3)CC2)CCCN2CCCC[C@@H]21`: the cytotoxicity at 10 µM came out at 4.13%.

Take `CCCNC(=O)c1nc2c(o1)CN(C(C)=O)C2`: the cytotoxicity at 10 µM was -70.6%.

With `CC(c1ccccn1)N(C)Cc1ccc(-n2cncn2)cc1` (configuration not stated), the cytotoxicity at 10 µM came to 5.33%.

Consider `CC(=O)NCC(Cc1cccc(F)c1)n1cccc1` (configuration not stated), for which the cytotoxicity at 10 µM is -5.36%.

With `Cc1ccccc1C(=O)Nc1ccc([C@H]2OCC(=O)N(C)[C@@H]2CO)cc1`, the cytotoxicity at 10 µM turned out to be 0.461%.
